Our source for the inhibition, Ki and Ratio Ki values is ChEMBL document CHEMBL3804776, “Synthesis and Evaluation of Macrocyclic Peptide Aldehydes as Potent and Selective Inhibitors of the 20S Proteasome” (ACS Med Chem Lett, 2016).

pKi: −log10 of the molar value. Calls of active or inactive are those of the source. The rule behind the calls is not given here. Residues, ends and D or L forms follow the SMILES beside them. *: point of attachment. Cbz = O=C(OCc1ccccc1)*

For test [1], the species on record is Oryctolagus cuniculus. Nature of the test: Inhibition of PGPH-like activity of rabbit 20S proteasome using Cbz-LLE-AMC substrate at 100 uM incubated at 37 degC by fluorometric assay. The gist of the method: (§1)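 Fluorometric kinetic enzyme assay run at a single inhibitor concentration of 100 μM. The outcome was scored as whether inhibition occurred at that concentration.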

Test [2] deals with T1, Calpain-2 catalytic subunit (Homo sapiens, UniProt P17655).
T1 sequence (P17655 whole entry): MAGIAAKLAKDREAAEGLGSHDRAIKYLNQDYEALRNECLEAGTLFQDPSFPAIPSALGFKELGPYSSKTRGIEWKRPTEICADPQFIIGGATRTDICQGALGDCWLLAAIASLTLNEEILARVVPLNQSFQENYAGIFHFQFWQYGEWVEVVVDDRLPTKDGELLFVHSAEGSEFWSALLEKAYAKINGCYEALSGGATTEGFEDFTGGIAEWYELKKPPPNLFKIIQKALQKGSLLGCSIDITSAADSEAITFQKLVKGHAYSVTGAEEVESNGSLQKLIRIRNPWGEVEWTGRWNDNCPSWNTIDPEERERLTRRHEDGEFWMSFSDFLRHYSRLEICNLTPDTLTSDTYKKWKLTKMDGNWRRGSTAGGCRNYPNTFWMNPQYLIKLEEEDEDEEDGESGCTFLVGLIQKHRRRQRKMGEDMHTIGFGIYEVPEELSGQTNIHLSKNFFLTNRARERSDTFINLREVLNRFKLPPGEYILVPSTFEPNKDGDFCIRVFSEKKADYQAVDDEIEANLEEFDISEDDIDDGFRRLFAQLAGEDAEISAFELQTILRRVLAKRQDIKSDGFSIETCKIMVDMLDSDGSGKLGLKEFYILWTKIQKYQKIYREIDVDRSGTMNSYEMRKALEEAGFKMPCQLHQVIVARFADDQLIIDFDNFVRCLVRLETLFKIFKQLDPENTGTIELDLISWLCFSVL
As to the kind of experiment: Inhibition of m-calpain (unknown origin) using Suc-LY-AMC as substrate by fluorometric assay.

A short description of test [3]: Selectivity ratio of Ki for m-calpain (unknown origin) to Ki for chymotrypsin-like activity of rabbit 20S proteasome.
Test [4] is filed under the species Oryctolagus cuniculus. As to the kind of experiment: Inhibition of trypsin-like activity of rabbit 20S proteasome using Cbz-ARR-AMC substrate at 100 uM incubated at 37 degC by fluorometric assay. A digest of the protocol: as §1
The subject of test [5] is HeLa. Nature of the test: Inhibition of 26S proteasome in IL1beta-induced human HeLa cells assessed as reduction in NFkappaB-DNA binding at 20 uM preincubated for 2 hrs followed by IL1beta stimulation by EMSA. It counts as cell-based. The gist of the method: (§2)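 HeLa human cervix carcinoma cells were pretreated with compound at 20 μM for 2 h, then stimulated with IL-1β. Read-outs were Western blot for IκBα phosphorylation (S32/36) and IκBα degradation, with β-actin as loading control, and EMSA for NF-κB DNA binding.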

Test [6] concerns HeLa. As to the kind of experiment: Inhibition of 26S proteasome in TNFalpha-induced human HeLa cells assessed as reduction in NFkappaB-DNA binding at 20 uM preincubated for 2 hrs followed by TNFalpha stimulation by EMSA. It counts as cell-based. The gist of the method: (§3)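 HeLa cells were preincubated for 2 h with 20 μM compound before TNFα stimulation. IκBα S32/36 phosphorylation and IκBα levels were assessed by Western blot (β-actin loading control). NF-κB DNA binding was measured by electrophoretic mobility shift assay.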

Test [7] deals with HeLa. As to the kind of experiment: Inhibition of 26S proteasome in TNFalpha-induced human HeLa cells assessed as accumulation of phosphorylated IkappaBalpha at 300 nM to 20 uM preincubated for 2 hrs followed by TNFalpha stimulation by Western blot analysis. The format is cell-based. A digest of the protocol: (§4)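 Dose-response in HeLa cells: compound at 0.1, 0.3, 1, 3, 10 and 20 μM before TNFα stimulation, with handling as in the single-dose experiment. Accumulation of phospho-IκBα (S32/36) was measured by Western blot with β-actin as loading control. NF-κB DNA binding was measured by EMSA.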
For orientation: In western blotting, separated proteins are transferred to a membrane and probed.

Test [8] concerns HeLa. As to the kind of experiment: Inhibition of 26S proteasome in TNFalpha-induced human HeLa cells assessed as reduction in NFkappaB-DNA binding at 300 nM to 20 uM preincubated for 2 hrs followed by TNFalpha stimulation by EMSA. The format is cell-based. The gist of the method:
as §4
Background: Mobility shift assays separate free from complexed probe on a gel.

In test [9] the test system is HeLa. Nature of the test: Inhibition of 26S proteasome in IL1beta-induced human HeLa cells assessed as reduction in IkappaBalpha degradation at 300 nM to 20 uM preincubated for 2 hrs followed by IL1beta stimulation.
Test [10] is described as follows: Selectivity ratio of Ki for human liver cathepsin B to Ki for chymotrypsin-like activity of rabbit 20S proteasome.
A short description of test [11]: Inhibition of chymotrypsin-like activity of rabbit 20S proteasome using Suc-LLVY-AMC substrate incubated at 37 degC by fluorometric assay. On the set-up: species or system Oryctolagus cuniculus.
Test [12] has as its system HeLa. Nature of the test: Inhibition of 26S proteasome in TNFalpha-induced human HeLa cells assessed as reduction in IkappaBalpha degradation at 20 uM preincubated for 2 hrs followed by TNFalpha stimulation by Western blot analysis. The format is cell-based. The gist of the method: as §3
Test [13] relates to HeLa. Nature of the test: Inhibition of 26S proteasome in TNFalpha-induced human HeLa cells assessed as phosphorylation of IkappaBalpha at 20 uM preincubated for 2 hrs followed by TNFalpha stimulation by Western blot analysis. The format is cell-based. A digest of the protocol: as §3
Test [14] is filed under the species Homo sapiens. As to the kind of experiment: Inhibition of chymotrypsin (unknown origin) using Suc-LLVY-AMC as substrate at 100 uM by fluorometric assay. A digest of the protocol:
as §1

Test [15] concerns HeLa. Nature of the test: Inhibition of 26S proteasome in IL1beta-induced human HeLa cells assessed as reduction in IkappaBalpha degradation at 20 uM preincubated for 2 hrs followed by IL1beta stimulation by Western blot analysis. It counts as cell-based. The gist of the method: as §2
Test [16] relates to HeLa. Nature of the test: Inhibition of 26S proteasome in IL1beta-induced human HeLa cells assessed as phosphorylation of IkappaBalpha at 20 uM preincubated for 2 hrs followed by IL1beta stimulation by Western blot analysis. It counts as cell-based. A digest of the protocol:
as §2

Test [17] deals with T2, Cathepsin B (Homo sapiens, UniProt P07858). As to the kind of experiment: Inhibition of human liver cathepsin B using Cbz-RR-AMC as substrate by fluorometric assay.
Test [18] can be described thus: Inhibition of trypsin-like activity of rabbit 20S proteasome using Cbz-ARR-AMC substrate incubated at 37 degC by fluorometric assay. Further details: species or system Oryctolagus cuniculus.
The target of test [19] is T3, Calpain-2 catalytic subunit (Homo sapiens) (UniProt P17655).
T3 sequence (whole entry): T1 sequence (P17655 whole entry)
As to the kind of experiment: Inhibition of m-calpain (unknown origin) using Suc-LY-AMC as substrate at 100 uM by fluorometric assay. The gist of the method:
as §1

Test [20] deals with T2, Cathepsin B. As to the kind of experiment: Inhibition of human liver cathepsin B using Cbz-RR-AMC as substrate at 100 uM by fluorometric assay. The gist of the method:
as §1

A short description of test [21]: Inhibition of PGPH-like activity of rabbit 20S proteasome using Cbz-LLE-AMC substrate incubated at 37 degC by fluorometric assay. Further details: species or system Oryctolagus cuniculus.

For the compound `COc1ccc(C[C@@H]2NC(=O)[C@@H](NC(=O)OCc3ccccc3)Cc3ccc([N+](=O)[O-])c(c3)Oc3ccc(cc3)C[C@@H](C(=O)N[C@H](C=O)CC(C)C)NC2=O)cc1`, the inhibition result in [1], in test [4] and in test [14] was “inactive” each time. Further, the pKi in [2] is 5.53; in test [11], 7.26; in test [17], 4.52. Further, the Ratio Ki in test [3] was found to be 55; in test [10] it was 550. Moreover, the inhibition result in test [5], in test [6], in [7], in test [8], in test [9] and in test [12] was “Active” throughout. In addition, the inhibition result in test [13], in test [15] and in test [16] was “Active” throughout.

With `CC(C)C[C@@H](C=O)NC(=O)[C@@H]1Cc2ccc(cc2)Oc2cc(ccc2[N+](=O)[O-])C[C@H](NC(=O)OCc2ccccc2)C(=O)N[C@@H](CC(C)C)C(=O)N1`, the inhibition entry in test [1] and in test [14] was “inactive” in each case. The pKi in test [2] is 5.69; in test [18], 5.09; in [11], 6.62; in test [17], 5.52. Besides, the Ratio Ki in [3] was found to be 8. Also, the inhibition result in test [5], in [6], in [7], in test [8], in [9] and in [12] was “Active” in each case. The inhibition entry in [13], in test [15] and in [16] was “Active” throughout.

For `CC(C)C[C@H](NC(=O)[C@H](CCc1ccccc1)NC(=O)CN1CCOCC1)C(=O)N[C@@H](Cc1ccccc1)C(=O)N[C@@H](CC(C)C)C(=O)[C@@]1(C)CO1` [CARFILZOMIB], the inhibition entry in [19], in [20] and in test [14] was “inactive” throughout. The same compound gave a pKi in test [11] of 7.59.

Turning to `COc1ccc(C[C@H](NC(=O)[C@H](Cc2ccccc2)NC(=O)OCc2ccccc2)C(=O)N[C@@H](Cc2ccccc2)C(=O)N[C@H](C=O)CC(C)C)cc1` (Cbz-FY(Me)FL-aldehyde), the values for the pKi in test [2], in test [11] and in [17] were 5.77, 7.55 and 5.64, respectively. The values for the Ratio Ki in [3] and in [10] were 61 and 80, respectively. Moreover, the inhibition result in test [14] is “inactive”.

With `CC(C)C[C@@H](C=O)NC(=O)[C@H](CC(C)C)NC(=O)[C@H](CC(C)C)NC(=O)OCc1ccccc1` [MG-132] (Cbz-Leu-Leu-Leu-aldehyde), the pKi in test [2] is 6.19; in test [11], 7.20; in test [21], 5.43; in test [17], 6.64. Further, the figures for the Ratio Ki in test [3] and in test [10] were 10 and 4, respectively. The inhibition result in [4] and in test [14] was “inactive” throughout. For the same compound, the inhibition entry in test [5], in test [6], in [7], in test [8], in test [9] and in test [12] was “Active” throughout. For the same compound, the inhibition result in [13], in [15] and in test [16] was “Active” throughout.

Regarding `CC(C)C[C@H](NC(=O)[C@H](Cc1ccccc1)NC(=O)c1cnccn1)B(O)O` [BORTEZOMIB], the inhibition entry in [19], in test [20] and in [14] was “inactive” each time. This compound also had a pKi in test [11] of 7.62.

As usually defined, the pKi is the Ki on a negative log10 scale, so that one unit is a factor of ten.
